Compound activity deposited in PubChem by Broad Institute.
Rows were chosen to be rich in hits. Some 5.8% of all compounds tested hit in one or more screens of this group.
GASC1 inh – inhibitors of GASC-1 (KDM4C) histone demethylase, primary screen, biochemical, single concentration HTS. Lysine-specific demethylase 4C (Homo sapiens), Q9H3R0. GST-KDM4C 2-372, H3K9me3 peptide, LANCE TR-FRET. inhibition, % at 12.5 µM. 96,000 compounds, 0.15% hits. AID 720574, 2013;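 active means mean replicate inhibition above about 25%, with at least 55% of replicates also reaching it, limit read from the data, passing the limit was not always enough; inconclusive means only one of those two conditions met; inactive means neither condition met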
Target sequence (Q9H3R0 2-372 limits assumed): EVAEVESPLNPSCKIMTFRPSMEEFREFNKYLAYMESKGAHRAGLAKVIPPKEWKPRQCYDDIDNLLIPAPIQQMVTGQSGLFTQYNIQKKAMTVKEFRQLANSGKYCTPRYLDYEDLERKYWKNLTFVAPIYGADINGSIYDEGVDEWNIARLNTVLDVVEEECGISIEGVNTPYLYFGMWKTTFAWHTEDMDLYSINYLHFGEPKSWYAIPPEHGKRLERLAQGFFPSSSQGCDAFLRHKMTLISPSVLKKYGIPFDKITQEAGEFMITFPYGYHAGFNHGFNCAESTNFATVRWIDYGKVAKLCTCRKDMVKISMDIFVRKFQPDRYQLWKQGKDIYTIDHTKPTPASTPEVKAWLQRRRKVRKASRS
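System: N-terminal GST-fused human GASC-1 (KDM4C) fragment, residues 2-372 / Amount: 10 nM GST-KDM4C in enzyme reaction / Also added: H3K9me3 peptide with Fe(II)/2OG / Times: 30 min demethylation and 1 h detection at room temperature / Signal: LANCE TR-FRET / Read-out basis: Fall in 671/618 emission ratio as inhibition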
Pf Dd2 growth – P. falciparum Dd2 growth inhibitors, primary screen, SYBR Green fluorescence, single dose replicates | activity change, % at 10 µM | AID 1159554, 2015 | 94,000 compounds, 2.3% hits | 72 h; hits give low values; in the data active means activity change below about -80%; inconclusive means no clear call, values can overlap the other calls
IDH1 mut inh – inhibitors of IDH1 R132H reductase, primary screen, biochemical, plate reader, single point; Isocitrate dehydrogenase [NADP] cytoplasmic (Homo sapiens), O75874; diaphorase/resazurin fluorescence, 60 min; inhibition, % at 10 µM; 70,000 compounds, 0.18% hits; AID 624101, 2012; in the data active means inhibition above about 34%; inconclusive means no clear call, values can overlap the other calls; inactive means below about 11%
Target sequence (O75874 whole entry R132H): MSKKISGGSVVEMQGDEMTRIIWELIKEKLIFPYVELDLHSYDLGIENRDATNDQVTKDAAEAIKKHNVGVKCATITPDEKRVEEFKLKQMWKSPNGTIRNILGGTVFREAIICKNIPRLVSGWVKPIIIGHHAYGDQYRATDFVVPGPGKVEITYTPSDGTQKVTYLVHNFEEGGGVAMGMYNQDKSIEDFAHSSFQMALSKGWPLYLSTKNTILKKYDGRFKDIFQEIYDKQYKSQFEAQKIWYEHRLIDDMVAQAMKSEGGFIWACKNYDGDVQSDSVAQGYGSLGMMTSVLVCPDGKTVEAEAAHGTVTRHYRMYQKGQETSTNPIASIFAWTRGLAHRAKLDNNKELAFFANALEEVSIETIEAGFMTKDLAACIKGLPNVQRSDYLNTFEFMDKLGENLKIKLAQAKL
Tcruzi prolif – T. cruzi intracellular proliferation inhibitors, primary screen, cell-based, beta-gal Tulahuen parasites, NIH3T3 host, luminescence. AID 624255, 2012. inhibition, % at 8.34 µM. 77,000 compounds, 5.9% hits. T. cruzi beta-gal in NIH3T3, GalScreen luminescence, 90 h;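 active means mean inhibition above about 93%, with at least 55% of replicates each passing it, limit read from the data, passing the limit was not always enough; inconclusive means only one of those two conditions holds; inactive means neither condition holds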
Large screens that a line does not name were inactive; ! = a repeat was not active.

C[C@H](CO)N1C[C@H](C)[C@@H](CN(C)Cc2ccncc2)Oc2cc(C3=CCCC3)ccc2S1(=O)=O	IDH1 mut inh 47.5
COC(=O)C[C@H]1C[C@H]2c3cc(N(C)C)ccc3O[C@H]2[C@H](CO)O1	GASC1 inh 43
C[C@@H]1CCCCO[C@H](CN(C)Cc2ccc(C(F)(F)F)cc2)[C@@H](C)CN([C@@H](C)CO)C(=O)c2cc(NC(=O)Nc3ccc4c(c3)OCO4)ccc2O1	Pf Dd2 growth -81 (no result: IDH1 mut inh)
Cc1ccc(S(=O)(=O)NCC[C@@H]2CC[C@H](NC(=O)CCN3CCCCC3)[C@@H](CO)O2)cc1	none
CO[C@@H]1CC[C@H]2CCN(C)C(=O)CCCN(C)C(=O)c3cc(C#N)ccc3OC[C@@H]1O2	none (no result: Pf Dd2 growth, IDH1 mut inh)
COCC#Cc1ccc2c(c1)O[C@@H](CN(C)C(=O)c1ccccc1F)[C@@H](C)CN([C@@H](C)CO)S2(=O)=O	none
C[C@@H]1CN([C@@H](C)CO)C(=O)c2cc(NC(=O)Nc3ccc4c(c3)OCO4)ccc2O[C@@H](C)CCCCO[C@H]1CN(C)Cc1ccccc1	none
C[C@@H]1CN([C@H](C)CO)C(=O)c2cc(NC(=O)Nc3ccc(F)cc3)ccc2O[C@@H](C)CCCCO[C@H]1CN(C)Cc1ccc(C(F)(F)F)cc1	Pf Dd2 growth -82 (no result: IDH1 mut inh)
Cc1cccc(-c2ccc([C@H]3[C@H]4CN(S(=O)(=O)c5cccc(C)c5)CCCCN4[C@H]3CO)cc2)c1	Pf Dd2 growth -86 (no result: IDH1 mut inh)
COc1ccc(NC(=O)Nc2ccc3c(c2)C(=O)N([C@@H](C)CO)C[C@@H](C)[C@H](CN(C)S(=O)(=O)c2ccc(OC)cc2)OCCCC[C@@H](C)O3)cc1	none
O=C(NCc1ccco1)C1CC(c2ccccc2Cl)=NO1 (stereo unspecified)	none (no result: GASC1 inh, Pf Dd2 growth, Tcruzi prolif)
C[C@@H]1CCCCO[C@H](CN(C)Cc2ccc(C(=O)Nc3ccccc3N)cc2)[C@@H](C)CN([C@H](C)CO)C(=O)c2cc(NS(=O)(=O)c3cccs3)ccc2O1	Pf Dd2 growth -87
COc1cccc(S(=O)(=O)N(C)C[C@@H]2OCc3ccccc3-c3c(n(C)c4ccccc34)C(=O)N([C@@H](C)CO)C[C@@H]2C)c1	Pf Dd2 growth -85.5
C[C@H]1CCCCO[C@@H](CN(C)Cc2ccccc2)[C@@H](C)CN([C@@H](C)CO)C(=O)c2cc(NC(=O)Nc3ccc(C(F)(F)F)cc3)ccc2O1	Pf Dd2 growth -86
Cc1cc(NS(=O)(=O)c2ccc(Nc3nc(-c4ccc(O)cc4)cs3)cc2)no1	IDH1 mut inh 59.7 (no result: GASC1 inh, Pf Dd2 growth, Tcruzi prolif)
Cc1noc(C)c1NC(=O)N(C)C[C@H]1Oc2c(NC(=O)Nc3ccc(C(F)(F)F)cc3)cccc2C(=O)N([C@@H](C)CO)C[C@H]1C	Pf Dd2 growth -85.6
C[C@@H]1CN([C@H](C)CO)C(=O)c2cccc(NC(=O)Nc3cccc4ccccc34)c2O[C@@H]1CN(C)C(=O)NC1CCCCC1	none
C[C@@H]1CCCCO[C@H](CN(C)C)[C@H](C)CN([C@H](C)CO)C(=O)c2cc(NC(=O)Nc3cccc4ccccc34)ccc2O1	Pf Dd2 growth -86
CO[C@H]1CN(C)C(=O)c2cc(NC(C)=O)ccc2OC[C@@H](C)N(C(=O)CC2CC2)C[C@H]1C	GASC1 inh 37.9, IDH1 mut inh 84.7
C[C@@H]1CN([C@H](C)CO)C(=O)c2cccc(NC(=O)Nc3ccc(C(F)(F)F)cc3)c2O[C@@H]1CN(C)Cc1ccc(C(=O)Nc2ccccc2N)cc1	Pf Dd2 growth -90 (no result: IDH1 mut inh, Tcruzi prolif)
O=C(C[C@H]1CC[C@@H](NC(=O)CC2CC2)[C@@H](CO)O1)NCC(F)(F)F	none
C[C@@H]1CN([C@@H](C)CO)C(=O)c2cccc(NS(=O)(=O)c3ccccc3)c2O[C@H]1CN(C)Cc1ccc(-c2ccccc2)cc1	Pf Dd2 growth -84.2 (no result: IDH1 mut inh)
C[C@@H]1CCCCO[C@H](CN(C)Cc2ccc(C(F)(F)F)cc2)[C@@H](C)CN([C@H](C)CO)C(=O)c2cc(NC(=O)Nc3ccc(F)cc3)ccc2O1	none (no result: IDH1 mut inh)
C[C@@H]1CCCCO[C@H](CN(C)C(=O)Nc2ccccc2)[C@H](C)CN([C@@H](C)CO)C(=O)c2cc(NS(=O)(=O)c3ccccc3)ccc2O1	Pf Dd2 growth -84 (no result: IDH1 mut inh, Tcruzi prolif)
Cc1ccccc1S(=O)(=O)N1[C@@H](C#N)[C@@H](c2ccc(-c3ccc(F)cc3)cc2)[C@@H]1CO	Tcruzi prolif 106.8 (no result: IDH1 mut inh)
C[C@@H]1CN([C@@H](C)CO)C(=O)Cc2cc(NC(=O)Nc3ccc(F)cc3)ccc2O[C@H]1CN(C)Cc1ccncc1	IDH1 mut inh 34.4
COc1ccccc1-c1ccc2n(c1=O)C[C@@H]1[C@@H](CO)[C@H](C(=O)N3CCN(C)CC3)[C@H]2N1CC1CC1	none (no result: IDH1 mut inh)
C[C@@H]1CN([C@H](C)CO)C(=O)c2cc(NC(=O)C3CC3)ccc2O[C@H]1CN(C)Cc1ccc(-c2ccccc2)cc1	none
COc1ccc2c3c([nH]c2c1)[C@H](CO)N(C(=O)c1ccc(F)cc1)CC31CCN(C(=O)Nc2cccc(F)c2)CC1	none (no result: IDH1 mut inh, Tcruzi prolif)
C[C@@H]1CN([C@H](C)CO)S(=O)(=O)c2ccc(Br)cc2O[C@H]1CN(C)Cc1ccncc1	IDH1 mut inh 42.0
CCCNC(=O)[C@H]1[C@H](CO)[C@H]2Cn3c(ccc(C4=CCCCC4)c3=O)[C@@H]1N2Cc1cocn1	none (no result: IDH1 mut inh)
CCCN(C)C[C@@H]1OCCCC[C@@H](C)Oc2ccc(NC(=O)Nc3cccc4ccccc34)cc2C(=O)N([C@H](C)CO)C[C@@H]1C	Pf Dd2 growth inconclusive
COc1ccc(NC(=O)N(C)C[C@H]2Oc3c(NC(=O)Nc4ccc5c(c4)OCO5)cccc3C(=O)N([C@@H](C)CO)C[C@H]2C)cc1	Pf Dd2 growth -85.7 (no result: IDH1 mut inh)
C[C@@H]1CCCCO[C@H](CN(C)C(=O)Nc2ccccc2)[C@@H](C)CN([C@H](C)CO)C(=O)c2cc(NS(=O)(=O)c3ccc(Cl)cc3)ccc2O1	none
Cn1cnc(S(=O)(=O)N2CCCCN3[C@H](CO)[C@@H](c4ccc(-c5ccc(F)cc5)cc4)[C@H]3C2)c1	none (no result: IDH1 mut inh)
CC(C)C#Cc1ccc2c(c1)O[C@H](CN(C)Cc1ccncc1)[C@H](C)CN([C@@H](C)CO)S2(=O)=O	Tcruzi prolif 104.8
C[C@@H]1CN([C@@H](C)CO)C(=O)c2cc(NC(=O)C3CCCCC3)ccc2O[C@@H](C)CCCCO[C@@H]1CN(C)C(=O)Nc1cccc2ccccc12	Pf Dd2 growth -89 (no result: IDH1 mut inh)
COc1ccc(S(=O)(=O)N(C)C[C@@H]2Oc3ccc(NS(=O)(=O)c4ccc(Cl)cc4)cc3CC(=O)N([C@@H](C)CO)C[C@@H]2C)cc1	Pf Dd2 growth -83
C[C@H](CO)N1C[C@H](C)[C@H](CN(C)S(=O)(=O)c2ccc(F)cc2)OCCCC[C@H](C)Oc2ccc(NC(=O)Cc3ccccc3)cc2C1=O	none
CCS(=O)(=O)Nc1ccc2c(c1)C(=O)N(C)C[C@@H](OC)[C@H](C)CN(Cc1nccs1)[C@@H](C)CO2	none
COc1ccc2c3c([nH]c2c1)[C@@H](CO)N(C(=O)Nc1ccc(F)cc1)CC31CN(S(=O)(=O)c2cccs2)C1	none (no result: IDH1 mut inh, Tcruzi prolif)
CO[C@H]1CN(C)C(=O)c2cc(NC(C)=O)ccc2OC[C@@H](C)N(C(=O)c2ccccn2)C[C@H]1C	none
C[C@@H]1CCCCO[C@H](CN(C)CC2CC2)[C@H](C)CN([C@H](C)CO)C(=O)c2cc(NC(=O)C3CCCCC3)ccc2O1	Pf Dd2 growth -83 (no result: IDH1 mut inh)
